Reference: ChEMBL document CHEMBL4425092, “ent-Labdane Diterpenoids from the Aerial Parts of Eupatorium obtusissmum” (2016)

Tests used:
Type in all cases: functional
HeLa = assay: Antiproliferative activity against human HeLa cells after 48 hrs by sulforhodamine B assay
In short: (§1)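 Cells seeded at 2500 per well and treated from day 1 after plating for 48 h, in triplicate, at dilutions over 0.001–100 μM. Stocks were made in DMSO at 400× the top final concentration, and vehicle controls received 0.25% v/v DMSO. Cells were fixed with ice-cold TCA for 60 min at 4 °C, then stained with SRB. OD was read at 530 nm, corrected for medium-only background, and GI50 was calculated by NCI formulas.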

HBL-100 = assay: Antiproliferative activity against human HBL100 cells after 48 hrs by sulforhodamine B assay; details: HBL-100, 48 h; in short: as §1
A549 = assay: Antiproliferative activity against human A549 cells after 48 hrs by sulforhodamine B assay; details: A549, 48 h; in short: as §1
SW1573 = assay: Antiproliferative activity against human SW1573 cells after 48 hrs by sulforhodamine B assay; details: SW1573, 48 h
In short: (§2)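 Plating was at 5000 cells per well, with 48 h drug exposure starting on day 1, in triplicate, at dilutions spanning 0.001–100 μM. DMSO stocks were 400× the top final concentration, and vehicle controls received 0.25% v/v DMSO. Cells were fixed with cold TCA for 60 min at 4 °C, and growth was measured by SRB. Absorbance at 530 nm was corrected for medium-only blank wells, and GI50 was derived by NCI formulas.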

T47D = assay: Antiproliferative activity against human T47D cells after 48 hrs by sulforhodamine B assay; in short: as §2
WiDr = assay: Antiproliferative activity against human WiDr cells after 48 hrs by sulforhodamine B assay; in short: as §2

| Structure (SMILES) | GI50 (HeLa) [µM] | GI50 (HBL-100) [µM] | GI50 (A549) [µM] | GI50 (SW1573) [µM] | GI50 (T47D) [µM] | GI50 (WiDr) [µM] |
| --- | --- | --- | --- | --- | --- | --- |
| C=C1CC[C@@H]2C(C)(C)[C@@H](O)CC[C@@]2(C)[C@@H]1C[C@H]1OC(=O)C=C1C | 62 | > 100 | 44 | > 100 | > 100 | > 100 |
| CC1=CC(=O)O[C@@H]1C[C@@H]1[C@@H](C)C(=O)C[C@@H]2C(C)(C)[C@H](O)CC[C@@]12C | > 100 | > 100 | > 100 | > 100 | > 100 | > 100 |
| CC1=CC(=O)O[C@H]1C[C@@H]1[C@@H](C)C(=O)C[C@@H]2C(C)(C)[C@@H](O)CC[C@@]12C | > 100 | > 100 | > 100 | > 100 | > 100 | > 100 |
| C=C1CC[C@@H]2C(C)(C)[C@H](O)CC[C@@]2(C)[C@@H]1C[C@H]1OC(=O)C=C1C | 62 | > 100 | 59 | > 100 | > 100 | > 100 |
| CC1=CC(=O)O[C@@H]1C[C@@H]1[C@@H](C)C(=O)C[C@@H]2C(C)(C)[C@@H](O)CC[C@@]12C | > 100 | > 100 | > 100 | > 100 | > 100 | > 100 |
| C=C1[C@@H](OC(C)=O)C[C@@H]2C(C)(C)[C@@H](O)CC[C@@]2(C)[C@@H]1C[C@H]1OC(=O)C=C1C | 19 | 35 | 23 | 57 | 24 | 32 |
| COc1cc([C@@H]2c3cc4c(cc3[C@@H](O[C@@H]3O[C@@H]5CO[C@@H](C)O[C@H]5[C@H](O)[C@H]3O)[C@H]3COC(=O)[C@H]23)OCO4)cc(OC)c1O [ETOPOSIDE] | 3 | 2.3 | 0.7 | 15 | 22 | 23 |
